Assay results taken from ChEMBL document CHEMBL4376883, “Discovery and Optimization of Small Molecules Targeting the Protein-Protein Interaction of Heat Shock Protein 90 (Hsp90) and Cell Division Cycle 37 as Orally Active Inhibitors for the Treatment of Colorectal Cancer” (J Med Chem, 2020).

How the values were obtained:
Heat shock protein HSP90 = Heat shock protein HSP90 (Homo sapiens, UniProt P07900+P08238); assay: Binding affinity to recombinant […] HSP90 N-terminal domain (9 to 236 residues) (unknown origin) expressed in Escherichia coli BL21 (DE3) by isothermal calorimetric method
Procedure, shortened: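 ITC: 50 µM Hsp90 in the cell and 300 µM compound in the syringe, both in 20 mM Tris-HCl, 150 mM NaCl, pH 7.4. Nineteen injections at 180 s intervals with stirring at 1000 rpm.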

[1] = Distribution coefficient, log D of the compound at pH 7.4 by potentiometric titration method; format: physicochemical; settings: octanol/water
Procedure, shortened: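 log D at pH 7.4 measured by potentiometric titration on a Gemini Profiler.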

[2] = Stability of the compound in mouse plasma assessed as parent compound remaining at 1 uM measured immediately by LC-MS/MS analysis; format: ADME, cell-free; settings: read-out: Stability
Procedure, shortened: (§1)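 Compound diluted from 10 mM DMSO stock to 1 μM in mouse or human plasma and held at 37 °C in a water bath. Reactions were stopped with acetonitrile at 0, 10, 30, 60 and 90 min. Parent compound was quantified by LC-MS/MS as % remaining.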

[3] = Stability of the compound in mouse plasma assessed as parent compound remaining at 1 uM measured after 10 mins by LC-MS/MS analysis; format: ADME, cell-free; settings: read-out: Stability; procedure, shortened: as §1
[4] = Stability of the compound in human plasma assessed as parent compound remaining at 1 uM measured after 60 mins by LC-MS/MS analysis; format: ADME, cell-free; settings: read-out: Stability; procedure, shortened: as §1
HCT-116 = assay: Effect on HSP90 expression in human HCT116 cells up to 10 uM measured after 24 hrs by Western blot analysis; format: cell-based; settings: hct-116, 24 h
Procedure, shortened: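 HCT116 cells treated with 0, 1, 5 or 10 µM for 24 h, or with 10 µM for 0, 4, 12, 24 or 48 h. Lysates separated by SDS-PAGE and blotted. Membranes blocked in 5% milk, primary antibodies overnight at 4 °C, HRP secondaries, chemiluminescent detection.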

[5] = Tmax in plasma of human HCT116 cells xenografted BALB/c mouse at 80 mg/kg, po administered as single dose by LC-MS/MS analysis; format: ADME, organism-based
Procedure, shortened: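 HCT116-xenografted mice (n = 6 per group) received a single oral 80 mg/kg dose. Blood and tumor were sampled at 0 to 24 h. Plasma was obtained by centrifugation at 3000 rpm for 10 min. Samples were stored at −80 °C and quantified by LC-MS/MS.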

[6] = Apparent volume of distribution during terminal phase in plasma of human HCT116 cells xenografted BALB/c mouse at 80 mg/kg, po administered as single dose by LC-MS/MS analysis; format: ADME, organism-based; settings: read-out: Vz/F
Procedure, shortened: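 Xenograft mice (n = 6 per group) received a single 80 mg/kg oral dose. Plasma and tumour were sampled over 0–24 h into heparinized tubes and analysed by LC-MS/MS.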

[7] = AUC (0 to t) in tumor of human HCT116 cells xenografted BALB/c mouse at 80 mg/kg, po administered as single dose by LC-MS/MS analysis; format: ADME, organism-based, Neoplasm
Procedure, shortened: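 Tumour-bearing mice (n = 6 per group) given one oral dose of 80 mg/kg. Blood and tumour collected into heparinized tubes at 0, 0.25, 0.5, 1, 2, 4, 8, 12 and 24 h. Plasma obtained by centrifugation at 3000 rpm for 10 min. Samples stored at -80 °C and quantified by LC-MS/MS.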

[8] = Half life in plasma of human HCT116 cells xenografted BALB/c mouse at 80 mg/kg administered as single dose by LC-MS/MS analysis

Compound: Cc1cc(C)c(S(=O)(=O)N(CC(=O)O)c2ccc(Nc3ccnc(N4CCNCC4)n3)cc2)c(C)c1
- Kd (Heat shock protein HSP90): 630 nM
- logD [1]: 1.93
- remaining at 0 min, 1 µM [2]: 100%
- remaining at 10 min, 1 µM [3]: 100%
- remaining at 1 h, 1 µM [4]: 102%
- Activity (HCT-116): Non-Toxic
- Tmax [5]: 30 min
- Vd/F [6]: 0.392 L/kg
- AUC(0-t) [7]: 132 µg·h/mL
- T1/2 [8]: 87.6 min
